In the library only some 29% were active in any assay of this set; here they are far more common.
CYP2C19 inhib – blocks human cytochrome P450 2C19; AID 778; P33261; inhibition, % at 5 µM; actives 21% (n = 96,000); CYP2C19 Supersomes, luciferin-H EGE luminescence, 30 min;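 active = CYP2C19 inhibition above a set limit at 5 µM in the primary screen, cut at about 50% in these data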
Target sequence (P33261 whole entry, looked up): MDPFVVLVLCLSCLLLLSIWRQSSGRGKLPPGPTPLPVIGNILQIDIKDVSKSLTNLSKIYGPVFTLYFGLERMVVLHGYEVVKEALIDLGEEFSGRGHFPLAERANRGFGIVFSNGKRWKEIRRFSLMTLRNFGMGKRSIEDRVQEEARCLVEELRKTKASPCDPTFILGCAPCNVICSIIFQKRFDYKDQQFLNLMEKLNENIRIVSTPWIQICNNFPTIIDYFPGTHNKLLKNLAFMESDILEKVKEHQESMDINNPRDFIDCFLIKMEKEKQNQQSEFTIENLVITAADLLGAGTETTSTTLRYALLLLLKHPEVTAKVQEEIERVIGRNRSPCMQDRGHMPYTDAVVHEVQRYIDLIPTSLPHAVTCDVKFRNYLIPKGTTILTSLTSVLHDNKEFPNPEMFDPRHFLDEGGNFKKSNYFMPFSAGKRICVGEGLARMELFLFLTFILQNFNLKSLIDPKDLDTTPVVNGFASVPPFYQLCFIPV
E coli WT exp – blocks growth of wild type E. coli BW25113; OD600 absorbance; growth inhibition, % at 100 µM; actives 0.15% (n = 98,000); AID 710;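 active = growth inhibition above about 50% at one test dose, limit read from the data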;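 note: growth measured after 20 h incubation at 37 °C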
CYP2C9 inhib – human CYP2C9 inhibition; P11712; CYP2C9 Supersomes, luciferin-H conversion, luminescence; inhibition, % at 5 µM; actives 20% (n = 96,000); AID 777;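 active = blocking of liver enzyme CYP2C9 beyond about 50% at 5 µM, limit read from the data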
CYP2C9 activ – activators of human CYP2C9. recombinant CYP2C9, luciferin-H conversion, luminescence; hits give high values; factor 1 = untreated enzyme, 0 = blocked. activation factor at 5 µM. actives 1.4% (n = 96,000). AID 1024;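 active = activation factor of 2 or more for CYP2C9 at a 5 µM dose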
CYP2C19 act – cytochrome P450 2C19 (human) activation | recombinant CYP2C19, luciferin-H EGE luminescence; hits give high values; 0 = fully inhibited enzyme, 1 = untreated enzyme | P33261 | AID 1025 | activation factor at 5 µM | 96,000 tested, under 10 active;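 active = activation factor of at least 2 at 5 µM in the primary screen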
tolC growth inh – blocks growth of E. coli BW25113 tolC mutant. actives 2.2% (n = 65,000). growth inhibition, % at 10 µM (by protocol). OD615;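 active = growth inhibition at or above a cutoff equal to the mean over every tested compound plus 3 SD, cut at about 60% in these data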;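 note: growth measured after 20 h incubation at 37 °C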
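test system = E. coli BW25113 ΔtolC::kan bacteria | medium = LB with kanamycin 50 µg/mL | signal = OD at 615 nm | schedule = 37 °C, 20 h exposure | evaluation = % inhibition of E. coli growth | compound dosing = one dose of 10 µM final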
Each line names hits and unclear results; the compound was inactive in the other large screens.

CC(=O)c1c(C)n(-c2ccccc2)c2ccc(O)cc12	CYP2C19 inhib 82
C=CCNC(=O)c1sc(=S)n(-c2ccc(C(=O)OCC)cc2)c1N	CYP2C9 inhib 56.2
COc1ccccc1NC(=O)c1cccc(S(=O)(=O)N2CCOCC2)c1	none
CC(C)c1nnc(NC(=O)CCC(=O)NC2CCCCCCC2)s1	none (no result: tolC growth inh)
Fc1ccc(CSc2nc3ccccc3[nH]2)c2ccccc12	CYP2C19 inhib 99, CYP2C9 inhib 98 (no result: tolC growth inh)
Cc1ccc(OCC(=O)NCc2ccccn2)cc1	CYP2C19 inhib 76
Cc1c(NC(=O)C2Cc3ccccc3CN2C(=O)c2ccco2)c(=O)n(-c2ccccc2)n1C (stereo not drawn)	none
COc1ccc(C2(O)CC3CCC(C2)N3c2cc(C)nc(-c3ccccc3)n2)cc1 (stereo not drawn)	CYP2C19 inhib 53.2, CYP2C9 inhib 92.6, tolC growth inh 86.9
C=CCn1c(=O)c2ccccc2n2c(SCC(=O)/C(C#N)=C(\C)N)nnc12	none
COc1ccc2oc(C)c(C(=O)Cn3ccnc3)c2c1	CYP2C19 inhib 89.9, CYP2C9 inhib 72.7
Cc1ccc(C)c(Cn2c(C(=O)OC(C)C)cc3c2ccn3C)c1	CYP2C19 inhib 55 (no result: tolC growth inh)
O=C(Sc1nnc(-c2ccccc2)o1)N1c2ccccc2Sc2ccccc21	none (no result: CYP2C19 inhib, E coli WT exp, CYP2C9 inhib, CYP2C9 activ, CYP2C19 act)
O=C1c2ccc(-c3nc4ccccc4o3)cc2C(=O)N1Cc1cccnc1	none (no result: CYP2C19 inhib, E coli WT exp, CYP2C9 inhib, CYP2C9 activ, CYP2C19 act)
CCn1cc(C(=O)NC2CCc3ccccc32)c(=O)c2ccc(C)nc21 (stereo not drawn)	none
CC1CCN(C(=O)COC(=O)[C@H](C)NS(=O)(=O)/C=C/c2ccccc2)CC1	none (no result: tolC growth inh)
CCOc1ccccc1OCC(=O)Nc1ccc(N2CCCCC2)cc1	CYP2C9 activ 2.6
COc1ccccc1CNS(=O)(=O)c1ccc2c(c1)oc(=O)n2C	CYP2C19 inhib 97.7, CYP2C9 activ 2.9
O=C(Cn1nnc(-c2ccccc2Cl)n1)N/N=C/c1ccc2c(c1)OCO2	none (no result: tolC growth inh)
Cc1nn(Cc2ccc(C(=O)Nc3ccccc3C(F)(F)F)o2)c(C)c1Br	CYP2C19 inhib 91 (no result: tolC growth inh)
CC(Nc1nc(N2CCN(S(C)(=O)=O)CC2)nc2ccccc12)c1ccccc1 (stereo not drawn)	none (no result: CYP2C19 inhib, CYP2C9 inhib, CYP2C9 activ, CYP2C19 act)
O=C(CCN1CCc2ccccc2C(c2ccccc2)C1)c1ccc2c(c1)OCCO2 (stereo not drawn)	CYP2C9 inhib 54.6 (no result: tolC growth inh)
COc1cccc(C(=O)Nc2nc3c(c(=O)[nH]2)CCCC3)c1	none (no result: tolC growth inh)
COc1ccc(/C(C)=N/NC(=O)c2nc(C)cc(C)n2)cc1	CYP2C9 activ 2.3 (no result: tolC growth inh)
CCOC(=O)c1ccccc1NC(=O)c1cc(S(=O)(=O)N2CCOCC2)ccc1F	CYP2C9 inhib 58.9
CC1(C)Cc2c(C#N)c(NCC3CCCO3)nc(-c3ccco3)c2CO1 (stereo not drawn)	CYP2C9 inhib 54
CCOc1nc(Nc2ccc(OC)c(Cl)c2)nc(N2CCN(c3ccc(OC)cc3)CC2)n1	CYP2C9 inhib 67.1 (no result: tolC growth inh)
O=C(c1ccncc1)c1ccc(NS(=O)(=O)c2ccc(Br)s2)cc1	CYP2C9 inhib 99 (no result: tolC growth inh)
CCNc1nc(Oc2ccccc2)nc(OC(C)C(=O)OCC)n1 (stereo not drawn)	none (no result: CYP2C19 inhib, CYP2C9 inhib, CYP2C9 activ, CYP2C19 act)
OCCOc1nnnn1-c1ccccc1	none (no result: tolC growth inh)
CCOC(=O)c1ccc(NC(=O)CC2Sc3ncnn3C2=O)cc1 (stereo not drawn)	none
COCCn1c(C)cc(C(=O)CSc2nc3ccccc3o2)c1C	none
COc1ccc(CCNc2nncc(=O)[nH]2)cc1OC	none (no result: tolC growth inh)
COc1ccc(/C=N/N2CCN(c3ccncc3S(=O)(=O)N3CCCCC3)CC2)cc1	none (no result: tolC growth inh)
COc1ccc(-c2cc(=O)n(-c3nc4ccccc4[nH]3)[nH]2)cc1	none
CCOC(=O)C1CCN(C(=O)c2ccco2)CC1	CYP2C19 inhib 63
CC1CCCN(c2c([N+](=O)[O-])c(=O)oc3ccccc23)C1 (stereo not drawn)	CYP2C19 inhib 94.3 (no result: tolC growth inh)
O=C(CC1SC(=Nc2ccccc2)N(CCCCO)C1=O)NCc1ccccc1 (stereo not drawn)	none
CCOC(=O)c1ccccc1NC(=O)CSc1nnc(Cc2cccn2C)n1-c1ccc(F)cc1	CYP2C9 inhib 57
Cc1cc(NC(=O)CSc2nc3ccsc3c(=O)n2NC(=O)c2ccccc2)no1	none (no result: CYP2C19 inhib, E coli WT exp, CYP2C9 inhib, CYP2C9 activ, CYP2C19 act)
Cc1ccc(OCc2ccc(C(=O)Nc3c(C)nn(Cc4c(F)c(F)c(F)c(F)c4F)c3C)o2)c([N+](=O)[O-])c1	CYP2C19 inhib 57.1, CYP2C9 inhib 56.8 (no result: tolC growth inh)
CCCOc1ccc(N2C(=O)CC(S/C(N)=N/N=C(\C)c3cccs3)C2=O)cc1 (stereo not drawn)	none (no result: tolC growth inh)
COc1cc(S(=O)(=O)N(C)C)ccc1Br	CYP2C9 activ 3.1 (no result: tolC growth inh)
Cc1[nH]c(=O)[nH]c(=O)c1S(=O)(=O)N1c2ccc(F)cc2CCC1C (stereo not drawn)	none
Cc1cc(C(=O)CSc2nnnn2C)c(C)n1CCc1ccc(F)cc1	CYP2C19 inhib 65
Cc1cc2c(c(=O)n1CCCn1ccnc1)C(c1ccco1)C(C#N)=C(N)O2 (stereo not drawn)	CYP2C19 inhib 76.4, CYP2C9 inhib 100.4
CCC(=O)N[C@@H]1CC(C(C)(C)NC(=O)CC)CC=C1C (stereo partly drawn)	none
Cc1ccccc1NC(=S)C1=C(O)c2sccc2N(C)S1(=O)=O	CYP2C9 inhib 72 (no result: tolC growth inh)
CON1C(=O)C(=O)N(OC)C(C)(C)C1C (stereo not drawn)	none (no result: tolC growth inh)
O=C(NC(O)C(=O)c1cccs1)c1cccnc1 (stereo not drawn)	none
CCOc1ccccc1NC(=O)C1CCCCN1S(=O)(=O)c1ccc(F)cc1 (stereo not drawn)	CYP2C19 inhib 63.7, CYP2C9 activ 2.9 (no result: tolC growth inh)
CC1(C)NC(=O)N(CC(O)CN2C(=O)NC(C)(C)C2=O)C1=O	none
CCn1c(COc2ccc(C)cc2)nnc1SCC(=O)Nc1ccc2c(c1)OCCO2	none
COc1cccc(CN2CCN(C(=O)c3cccc4ccccc34)CC2)c1OC	none
O=c1[nH]c2ccc(S(=O)(=O)N3CCN(c4ccccc4F)CC3)cc2s1	tolC growth inh 100
O=C(NCC1CCCO1)c1sc(=S)n2c1[nH]c(=O)c1ccc(C(=O)N3CCCCC3)cc12 (stereo not drawn)	CYP2C9 inhib 86, tolC growth inh 67
CC1CCCCN1CC(=O)Nc1sccc1C#N (stereo not drawn)	none (no result: tolC growth inh)
CCN(CC)CCCN1C(=O)C(=O)/C(=C(/O)c2ccc3c(c2)OCCO3)C1c1ccc(C)o1 (stereo not drawn)	none (no result: E coli WT exp)
N#Cc1nc(-c2cccs2)oc1N1CCN(Cc2ccccc2)CC1	none

Screening data as filed in PubChem.
